High-throughput results as filed in PubChem.
In the library only some 0.59% were active in any assay of this set; here they are far more common.
V1aR counter: counter-screen for oxytocin receptor agonists: human V1a receptor agonists; CHO-V1R cells, Fluo-8 calcium fluorescence, agonist mode; 0% DMSO, 100% 3 nM vasopressin; activation, % at 3 µM; P37288; actives 0.25% (n = 320,000);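 active = activation above the mean activation of all tested compounds plus 3 SD, per screening run, cut at about 20% in these data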;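 note: signal is peak over basal fluorescence ratio across a 100 second FLIPR read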
Target sequence (P37288 whole entry, looked up): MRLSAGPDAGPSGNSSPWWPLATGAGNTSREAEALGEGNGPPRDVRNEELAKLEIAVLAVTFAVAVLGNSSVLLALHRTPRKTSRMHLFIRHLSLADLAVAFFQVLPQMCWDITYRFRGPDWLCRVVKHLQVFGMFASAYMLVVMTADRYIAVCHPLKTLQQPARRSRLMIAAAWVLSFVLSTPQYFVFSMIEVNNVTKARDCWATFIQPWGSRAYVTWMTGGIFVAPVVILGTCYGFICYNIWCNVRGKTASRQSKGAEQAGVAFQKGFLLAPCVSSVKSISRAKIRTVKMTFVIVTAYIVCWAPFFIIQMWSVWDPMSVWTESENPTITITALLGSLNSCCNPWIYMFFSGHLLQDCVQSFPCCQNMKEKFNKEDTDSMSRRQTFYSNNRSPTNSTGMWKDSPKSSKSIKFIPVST
TRPN1 ag: agonists of zebrafish TRPN1 channel; activation, % at 3 µM; HEK293 zebrafish TRPN1-YFP, Fluo-8 calcium fluorescence; 100% = response to 87 µM carbachol; AID 1424; actives 0.18% (n = 220,000);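 active = activation above its plate's cutoff, the mean activation of test wells on that plate plus 3 SD, cut at about 19% in these data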;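 note: 0% = DMSO alone and 100% = 87 µM carbachol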
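Material: zebrafish TRPN1-YFP in HEK293 cells. Doses: one dose of 3 µM, 0.3% DMSO. Incubation: dye 1 h 37 °C plus 30 min RT. Measured by: intracellular calcium fluorescence with Fluo-8.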
TRPML3 agonist: human mucolipin-3 channel agonism; HEK293 TRPML3-YFP, Fluo-8 calcium fluorescence; 100% = the carbachol control signal; Q8TDD5; actives 0.29% (n = 220,000); activation, % at 3 µM;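 active = activation above its plate's cutoff, the mean activation of the plate's test wells plus 3 SD, cut at about 12% in these data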;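 note: 0% = DMSO only wells and 100% = carbachol wells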
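Test system: HEK293 cells stably carrying human TRPML3-YFP; Doses: single dose, 3 µM final nominal compound, 0.3% DMSO final; Schedule: dye loading 1 h 37 °C then 30 min ambient, 125 s read; Technique: Fluo-8 calcium fluorescence; Benchmarks: high control carbachol 87 µM, low control DMSO.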
OXTR ag: activates the human oxytocin receptor; activation, % at 3 µM; P30559; AID 2435; actives 0.32% (n = 320,000); CHO-OTR cells, Fluo-8 calcium fluorescence; normalized: DMSO 0%, oxytocin 100%;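 active = activation above the mean of all tested compounds plus 3 SD, cutoff set per screening run, cut at about 20% in these data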;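 note: peak over basal fluorescence ratio from a 100 s FLIPR kinetic read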
OXTR potentiate: potentiators of human oxytocin receptor; P30559; CHO-OTR cells, Fluo-8 calcium fluorescence, potentiator mode; 0% = oxytocin EC15, 100% = EC100; activation, % at 3 µM; actives 0.061% (n = 320,000); AID 2445;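 active = activation above that plate's cutoff, the mean activation of tested compounds plus 3 SD, cut at about 6.6% in these data, passing the limit was not always enough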;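 note: 100% uses oxytocin at 75 nM as the full agonist control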
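test system = CHO-OTR cells, human receptor | compound = single-point 3.0 µM | schedule = 6 min compound pre-incubation at room temperature, 100 s kinetic read | signal = Fluo-8 no-wash calcium dye fluorescence, excitation 470-495 nm, emission 515-575 nm | repeats = single well per compound, singlicate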
OXTR agonist cf: confirmation of human oxytocin receptor agonists | shares compounds with OXTR ag | CHO-OTR cells, Fluo-8 calcium fluorescence, agonist | activation, % at 3 µM | actives 20% (n = 390) | AID 434963;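 active = mean activation above about 20% derived from the earlier single-dose screen, limit read from the data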;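 note: peak over minimum fluorescence ratio per well during a 100 second FLIPR read; 0% = DMSO alone and 100% = oxytocin high control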
V1R ag counter 3x: counter-screen for oxytocin receptor agonists: V1a receptor agonists; shares compounds with OXTR ag; CHO-V1R cells, Fluo-8 calcium fluorescence, agonist; activation, % at 3 µM; actives 10% (n = 390); AID 434991;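 active = mean activation over triplicate exceeds the hit threshold set in the earlier primary screen, cut at about 20% in these data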;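 note: peak over basal fluorescence ratio within a 100 second read; 0% = DMSO alone and 100% = 3 nM vasopressin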
Numbers without * were called inactive; . = no result given; ! = repeats disagree.

SMILES	V1aR counter	TRPN1 ag	TRPML3 agonist	OXTR ag	OXTR potentiate	OXTR agonist cf	V1R ag counter 3x
COc1cc(CNCc2ccccn2)ccc1OCc1ccc(Cl)cc1Cl	11	-1	0	25*	-8	5	2
CCOC(=O)c1ccc(NS(=O)(=O)c2ccc3c(c2)n(C)c(=O)n3C)cc1	15	.	.	30*	-23	4	5
COc1cc(/C=N/NC(=O)c2cccc(C)c2)ccc1OCC(=O)Nc1ccccc1	0	.	.	-1	0	.	.
O=c1c2cc(NC(=S)NCCCN3CCC(Cc4ccccc4)CC3)ccc2nc2n1CCCCC2	14	6	5	20*	-27	16	14
Cc1cccc(Oc2ccc(NC(=O)C3=CC=CN4CCS(=O)(=O)N=C34)cc2)c1	7	.	.	21*	-11	11	3
C=CCN1C(=O)C(CC(=O)O)SC1=Nc1ccc(C(=O)O)cc1 (stereo not drawn)	1	2	1	0	-6	.	.
CC1CN(c2ccc([N+](=O)[O-])c(NCCOc3ccccc3)c2)CC(C)N1 (stereo not drawn)	7	.	.	24*	-15	4	4
Cc1ccccc1OCCNc1cc(N2CC(C)NC(C)C2)ccc1[N+](=O)[O-] (stereo not drawn)	14	7	3	20*	-7	13	5
COc1ccc2nc(NC(=O)CSc3nc(SC)ns3)sc2c1	1	0	0	-1	-4	.	.
COCCCn1c(=O)/c(=C\c2ccccc2OC(C)C)s/c1=C(/C#N)C(=O)Nc1ccc(C(=O)O)cc1	0	1	-1	2	2	.	.
CCOC(=O)CN1C(=O)S/C(=C/c2ccc3c(c2)n(C)c(=O)n3C)C1=O	0	0	0	1	-2	.	.
Cc1ccc(-c2nn(-c3ccccc3)cc2CSC(=N)N)cc1	12	2	1	24*	-12	4	5
Cc1nc(N)c(CC(Br)CBr)c(Cl)n1 (stereo not drawn)	0	2	0	2	-2	.	.
CNS(=O)(=O)c1ccc(NCC2COc3ccccc3O2)c([N+](=O)[O-])c1 (stereo not drawn)	11	3	1	16	-11	.	.
COc1ccccc1C(=O)NNC(=S)NC(=O)c1ccco1	14	1	1	24*	-6	3	7
Cc1ccc(-c2cc(C(=O)N3CCCc4ccccc43)no2)cc1	0	-1	0	-1	-17	.	.
CN1CCS/C1=C/C=C1\SC(=S)N(CC(=O)O)C1=O	19	21*	10	33*	-7	31*	38*
CN1CCN(c2ccc(Cl)cc2NC(=O)CN2C(=O)NC(C)(c3ccccc3)C2=O)CC1 (stereo not drawn)	1	.	.	1	-11	.	.
NS(=O)(=O)c1ccc(CCNCc2ccccc2OCc2ccc(Cl)cc2)cc1	17	.	.	28*	-25	18	7
CSc1nc(-c2ccccc2)c(-c2ccccc2)[nH]1	18	-2	-1	23*	-20	-1	0
CC(=O)Nc1ccc(/C(C)=N/Nc2nc(Nc3cccc4ccccc34)nc(N3CCOCC3)n2)cc1	12	9	5	25*	-13	0	0
CCOc1ccc(NS(=O)(=O)c2ccc(C(=O)NCC3(N(C)C)CCCCC3)cc2)cc1	19	.	.	24*	-21	12	8
COC(=O)c1ccc(NC(=O)Nc2ccc([N+](=O)[O-])cc2)cc1	16	.	.	20*	-16	14	12
Nc1cc(N)nc(SCC(=O)NC(=O)NC2CCCC2)n1	1	.	.	1	-4	.	.
O=c1cc(-c2ccccc2Cl)oc2c(NS(=O)(=O)c3cc(Cl)cc(Cl)c3O)ccc(O)c12	15	5	0	28*	-18	17	17
O=C(Nc1ccc([N+](=O)[O-])cc1Cl)c1cc(Cl)ccc1O	13	.	.	21*	-18	15	13
